In ChEMBL document CHEMBL1134280, “Discovery and biological evaluation of a new family of potent inhibitors of the dual specificity protein phosphatase Cdc25” (J Med Chem, 2001):

What was measured:
[1] = biological target: T1, M-phase inducer phosphatase 2 (Homo sapiens, UniProt P30305); assay: Inhibitory activity against recombinant human cell division cycle 25B
T1 sequence (P30305 whole entry): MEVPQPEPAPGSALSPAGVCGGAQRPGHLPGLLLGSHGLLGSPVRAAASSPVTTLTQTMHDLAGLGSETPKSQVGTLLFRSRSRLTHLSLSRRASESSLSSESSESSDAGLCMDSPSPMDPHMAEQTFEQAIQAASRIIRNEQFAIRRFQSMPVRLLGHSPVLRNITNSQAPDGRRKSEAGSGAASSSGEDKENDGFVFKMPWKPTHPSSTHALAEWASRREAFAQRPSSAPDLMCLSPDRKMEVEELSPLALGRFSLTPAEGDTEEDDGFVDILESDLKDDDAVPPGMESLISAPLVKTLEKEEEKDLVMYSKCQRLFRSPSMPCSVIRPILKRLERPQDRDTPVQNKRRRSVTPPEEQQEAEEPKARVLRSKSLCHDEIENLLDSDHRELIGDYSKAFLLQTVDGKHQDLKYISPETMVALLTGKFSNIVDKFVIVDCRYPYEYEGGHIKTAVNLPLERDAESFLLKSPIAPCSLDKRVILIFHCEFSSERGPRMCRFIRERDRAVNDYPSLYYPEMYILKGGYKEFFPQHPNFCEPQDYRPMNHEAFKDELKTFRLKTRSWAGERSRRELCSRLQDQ
In short: (§1)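 GST-fusion enzyme (Cdc25B₂, VHR) or human recombinant PTP1B, with O-methyl fluorescein phosphate as substrate in a miniaturized microtiter format. IC50 values were taken from concentration–response data.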

[2] = biological target: T2, Tyrosine-protein phosphatase non-receptor type 1 (Homo sapiens, UniProt P18031); assay: Inhibitory Activity against Recombinant Human PTP1
T2 sequence (P18031 whole entry): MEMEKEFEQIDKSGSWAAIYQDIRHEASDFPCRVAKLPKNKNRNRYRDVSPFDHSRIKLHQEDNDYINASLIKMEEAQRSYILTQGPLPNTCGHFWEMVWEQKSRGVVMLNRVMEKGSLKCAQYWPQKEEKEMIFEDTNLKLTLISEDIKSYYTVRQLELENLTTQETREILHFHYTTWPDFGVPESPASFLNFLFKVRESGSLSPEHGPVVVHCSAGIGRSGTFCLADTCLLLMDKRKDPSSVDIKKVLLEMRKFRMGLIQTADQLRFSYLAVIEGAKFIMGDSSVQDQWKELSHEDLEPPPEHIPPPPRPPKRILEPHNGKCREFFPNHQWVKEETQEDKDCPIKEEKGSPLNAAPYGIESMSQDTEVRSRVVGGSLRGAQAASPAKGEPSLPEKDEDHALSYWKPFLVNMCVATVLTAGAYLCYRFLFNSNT
In short: as §1, with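 “format. After 60 min at ambient temperature, product fluorescence was read (excitation 485/20, emission 530/30).” for “format.”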

[3] = biological target: Dual specificity protein phosphatase 3 (Homo sapiens, UniProt P51452); assay: Inhibitory Activity against Recombinant Human VHR
In short: as §1, with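 “format. After 60 min at ambient temperature, product fluorescence was read (excitation 485/20, emission 530/30).” for “format.”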

Dual specificity protein phosphatase 3, sequence (P51452 whole entry): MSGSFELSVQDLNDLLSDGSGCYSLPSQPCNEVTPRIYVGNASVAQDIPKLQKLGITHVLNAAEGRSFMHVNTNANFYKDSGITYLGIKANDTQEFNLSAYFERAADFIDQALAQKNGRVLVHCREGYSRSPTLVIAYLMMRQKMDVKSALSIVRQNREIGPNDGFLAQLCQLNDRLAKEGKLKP

SMILES	IC50 [1]	IC50 [2]	IC50 [3]
O=C1C(NCCN2CCOCC2)=C(Cl)C(=O)c2ncccc21	0.82 µM	> 10 µM	> 10 µM
O=C1C(Cl)=C(NC2CCc3ccccc32)C(=O)c2ncccc21 (centres undefined)	0.3 µM	–	–
O=C1C(Cl)=C(NCCN2CCOCC2)C(=O)c2cnccc21	0.59 µM	> 10 µM	> 10 µM
O=C1C(Cl)=C(Cl)C(=O)c2cnccc21	1.5 µM	> 10 µM	> 10 µM
O=C1C(Cl)=C(Cl)C(=O)c2ncccc21	4.6 µM	> 10 µM	> 10 µM
O=C1C(Cl)=C(Cl)C(=O)c2cnncc21	8.9 µM	> 10 µM	> 10 µM
O=C1C(Cl)=C(N2CCN(CCOCCO)CC2)C(=O)c2ncccc21	0.9 µM	> 10 µM	> 10 µM
COC(=O)c1nc(-c2ccc3c(n2)C(=O)C(=N)C(OC)=C3O)c(N)c(-c2ccc(OC)c(OC)c2O)c1C	0.37 µM	8.7 µM	5.1 µM
O=C1/C(=N\C(Cc2c[nH]c3ccccc23)C(=O)O)C(Cl)=C(O)c2cccnc21 (centres undefined)	16 µM	> 10 µM	> 10 µM

Next, values leading:

IC50 [1]	IC50 [2]	IC50 [3]	SMILES
0.93 µM	> 10 µM	> 10 µM	CCCCCCOc1ccc(NC2=C(Cl)C(=O)c3cccnc3C2=O)cc1
5.1 µM	> 10 µM	> 10 µM	O=C1C(Cl)=C(NCCc2c[nH]c3ccccc23)C(=O)c2ncccc21
0.67 µM	> 10 µM	> 10 µM	CC(/N=C1\C=C(O)c2ncccc2C1=O)C(O)c1ccccc1 (centres undefined)
0.51 µM	> 100 µM	16 µM	CC(/N=C1\C=C(O)c2cccnc2C1=O)C(O)c1ccccc1 (centres undefined)
0.45 µM	> 100 µM	17 µM	COc1cc(CC/N=C2\C=C(O)c3cccnc3C2=O)ccc1O
3 µM	> 10 µM	> 10 µM	O=C1C=CC(=O)c2ncccc21
–	> 100 µM	4 µM	O=C1C(Cl)=C(NCCN2CCOCC2)C(=O)c2ncccc21
0.64 µM	8 µM	8.5 µM	O=C1/C(=N/CCc2cc(Br)c(O)c(Br)c2)C=C(O)c2cccnc21
4.8 µM	> 10 µM	> 10 µM	O=C1C(Cl)=C(Cl)C(=O)c2ncncc21
0.43 µM	9.8 µM	1.1 µM	O=C1C(Cl)=C(NCCN2CCOCC2)C(=O)c2cnncc21
